From ChEMBL document CHEMBL3763144, “Optimization of a Novel Series of Ataxia-Telangiectasia Mutated Kinase Inhibitors as Potential Radiosensitizing Agents” (J Med Chem, 2016) come the findings set out here.

Series [1] deals with Plasma. Briefly: Stability in mouse plasma assessed as compound stability time by UPLC-MS analysis. The series is classed as ADME, cell-free.
A short description of series [2]: Stability of the compound in phosphate buffered saline assessed as compound stability time at pH 5 by UPLC-MS analysis. The series is classed as physicochemical. To be noted: buffer.
The nature of series [3]: Stability of the compound in phosphate buffered saline assessed as compound stability time at pH 3 by UPLC-MS analysis. The series is classed as physicochemical. To be noted: buffer.
The nature of series [4]: Intrinsic clearance in human liver microsomes after 0.5 to 4 hrs by UPLC-MS analysis. The series is classed as ADME. To be noted: read-out: CLH.
Series [5] relates to Plasma. The series is described as follows: Stability in human plasma assessed as compound stability time by UPLC-MS analysis. The series is classed as ADME, cell-free.
Series [6] in a line: Intrinsic clearance in rat liver microsomes after 0.5 to 4 hrs by UPLC-MS analysis. Conditions: read-out: CLH. The series is classed as ADME. A general note: Liver microsomes are vesicles of endoplasmic reticulum, rich in cytochrome P450 enzymes.
The nature of series [7]: Intrinsic clearance in dog liver microsomes after 0.5 to 4 hrs by UPLC-MS analysis. The series is classed as ADME, Canis lupus familiaris. Conditions: read-out: CLH.
A short description of series [8]: Intrinsic clearance in CD-1 mouse liver microsomes after 0.5 to 4 hrs by UPLC-MS analysis. The series is classed as ADME. To be noted: read-out: CLH.
Series [9] can be described thus: Half life in dog liver microsomes by UPLC-MS analysis. The series is classed as ADME, Canis lupus familiaris.
Series [10] can be described thus: Permeability of the compound at 10 uM after 30 mins by PAMPA. To be noted: read-out: permeability. It counts as ADME. In general terms: The PAMPA barrier holds no transporters, so it reflects passive diffusion.
The test system of series [11] is Plasma. Briefly: Stability in rat plasma assessed as compound stability time by UPLC-MS analysis. The series is classed as ADME, cell-free.
Series [12] in a line: Stability of the compound in phosphate buffered saline assessed as compound stability time at pH 7.4 by UPLC-MS analysis. Conditions: buffer. It counts as physicochemical.
Series [13] in a line: Half life in CD-1 mouse liver microsomes by UPLC-MS analysis. The series is classed as ADME.
Series [14] can be described thus: Half life in rat liver microsomes by UPLC-MS analysis. The series is classed as ADME.
Series [15] is described as follows: Half life in human liver microsomes by UPLC-MS analysis. The series is classed as ADME.
For series [16], the species on record is Mus musculus. Briefly: Drug level in C57BL/6 mouse treated with 1-(6,7-Dimethoxyquinazolin-4-yl)-3-(pyridin-2-yl)-1H-1,2,4-triazol-5-amine by qualitative tandem mass spectrometric analysis. The series is classed as ADME, organism-based. Conditions: in vivo.
Series [17] is filed under the species Mus musculus. The series is described as follows: Drug metabolism in C57BL/6 mouse assessed as 4-(5-amino-3-(pyridin-2-yl)-1H-1,2,4-triazol-1-yl)quinazoline-6,7,8-triol formation by qualitative tandem mass spectrometric analysis. Conditions: in vivo. The series is classed as ADME, organism-based.
Series [18] in a line: Clearance in C57BL/6 mouse at 10 mg/kg, iv. To be noted: in vivo. It counts as ADME, organism-based. The procedure, abridged: (§1)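 Female C57BL/6 mice, 22-27 g; single tail-vein injection at 10 or 20 mg/kg (vehicle groups at 0) in EtOH/PPG/PBS pH 7.4 5/45/50 with HβCD 10 mM and 5% DMSO, 4 ml/kg. Blood taken at 5, 15, 30 min, 1, 4, 24 h, one mouse per time point, and at 48 h. EDTA plasma mixed with acetonitrile containing warfarin internal standard; UPLC/MS quantitation by peak-area ratio.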

Series [19] in a line: Cmax in C57BL/6 mouse at 20 mg/kg, iv by UPLC-MS analysis. The series is classed as ADME, organism-based. The arrangement: dose 20 mg/kg, route intravenous. Conditions: in vivo. The procedure, abridged: as §1
Series [20] is described as follows: Tmax in C57BL/6 mouse at 20 mg/kg, iv by UPLC-MS analysis. The series is classed as ADME, organism-based. Conditions: in vivo. The procedure, abridged:
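Female C57BL/6 mice (22-27 g) received a single tail-vein injection at 4 ml/kg in 5/45/50 EtOH/PPG/PBS (pH 7.4) with 10 mM HβCD and 5% DMSO. Groups were 0, 10 and 20 mg/kg. Blood was drawn retro-orbitally at 5, 15, 30 min, 1, 4, 24 and 48 h into EDTA. Plasma was precipitated with acetonitrile containing 2 uM warfarin as internal standard and quantified by UPLC/MS from the analyte/internal-standard peak-area ratio.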

Series [21] in a line: Half life in C57BL/6 mouse at 10 mg/kg, iv. The series is classed as ADME, organism-based. Conditions: in vivo. The procedure, abridged:
as §1

The species entered for series [22] is Mus musculus. The series is described as follows: Drug metabolism in C57BL/6 mouse assessed as (2S,3S,4S,5R,6S)-6-(4-(5-amino-3-(pyridin-2-yl)-1H-1,2,4-triazol-1-yl)-7-methoxyquinazolin-6-yloxy)-3,4,5-trihydroxytetrahydro-2H-pyran-2-carboxylic acid formation by qualitative tandem mass spectrometric analysis. To be noted: in vivo. The series is classed as ADME, organism-based.

The nature of series [23]: Half life of the compound in aqueous buffer. It counts as physicochemical.
Series [24] is filed under the species Mus musculus. The series is described as follows: Drug metabolism in C57BL/6 mouse assessed as 4-(5-amino-3-(pyridin-2-yl)-1H-1,2,4-triazol-1-yl)-7-methoxyquinazolin-6-ol formation by qualitative tandem mass spectrometric analysis. To be noted: in vivo. The series is classed as ADME, organism-based.
Series [25] is described as follows: Half life in C57BL/6 mouse at 20 mg/kg, iv by UPLC-MS analysis. The series is classed as ADME, organism-based. Conditions: in vivo. The procedure, abridged:
as §1

In general, half-life refers to the time needed for the level to fall by half in the phase considered. `COc1cc2ncnc(-n3nc(-c4ccccn4)nc3N)c2cc1OCCCNC(=O)OC(C)C`: the Stability (in the series on Plasma [1]; in series [2]; in [3]; in the series on Plasma [5]; in the series on Plasma [11]; in series [12]) was over 24 h in each case. Besides, the CLint scaled was 18.8 mL/min/kg in [4], 45.1 mL/min/kg in series [6], under 7.9 mL/min/kg in [7] and 329 mL/min/kg in series [8]. Besides, the half-life in series [9] was over 240 min; in [13] it was 12 min; in series [14] it was 60 min; in series [15], 66 min. The Papp at 0.5 h, 10 µM in series [10] worked out at 432 ×10⁻⁶ cm/s.

`Nc1nc(-c2ccccn2)nn1-c1ncnc2c(O)c(O)c(O)cc12`: the Drug metabolism entry in the series filed under Mus musculus [16] is “metabolite_detected”.

Broadly, the clearance is the rate of elimination divided by the concentration. Higher therefore signals efficient removal. A word on the Cmax: it is the peak of the concentration-time curve. For orientation: Tmax means the time from dosing to the highest level. Consider `COc1cc2ncnc(-n3nc(-c4ccccn4)nc3N)c2cc1OC`, for which the Stability in the series with Plasma [1] is over 48 h; in series [2], over 48 h; in series [3], over 48 h; in the series with Plasma [5], over 48 h; with Plasma [11] it was 19 h; in [12], over 48 h. The CLint scaled is 6.1 mL/min/kg in [4], 57.8 mL/min/kg in series [6], 52.5 mL/min/kg in series [7] and 61.7 mL/min/kg in [8]. In addition, the Drug metabolism entry in the series listed under Mus musculus [17], in the series listed under Mus musculus [22] and in the series filed under Mus musculus [24] was “metabolite_detected” each time. The half-life in series [9] was 36 min; in series [21] it was 60 min; in [13], 54 min; in series [23], over 2880 min; in series [14], 48 min; in series [15], 204 min. In addition, the Papp at 0.5 h, 10 µM in series [10] was determined as 95.9 ×10⁻⁶ cm/s. Besides, the clearance in series [18] is 2.67 mL/min. Besides, the peak level in series [19] (Cmax) was 4 µM. Also, in series [20], the time of peak concentration (Tmax) was 5 min.

Take `COCCOc1cc2ncnc(-n3nc(-c4ccccn4)nc3N)c2cc1OCCOC`: the Stability (with Plasma [1]; in series [2]; in series [3]; with Plasma [5]; in series [12]) was over 48 h each time. In addition, the CLint scaled in [4] was 12.9 mL/min/kg; in series [6], under 11.7 mL/min/kg; in series [7], under 8.3 mL/min/kg; in [8], 22.9 mL/min/kg. Besides, the half-life is over 240 min in [9], 144 min in series [13], over 240 min in [14] and 96 min in [15]. The Papp at 0.5 h, 10 µM in series [10] came out at 16.6 ×10⁻⁶ cm/s. The Cmax in [19] was found to be 5.8 µM.

On to `COc1cc2ncnc(-n3nc(-c4ccccn4)nc3N)c2cc1O[C@@H]1O[C@H](C(=O)O)[C@@H](O)[C@H](O)[C@H]1O`, for which the Drug metabolism result in the series filed under Mus musculus [16] is “metabolite_detected”.

On to `COCCOc1cc2c(-n3nc(-c4ccccn4)nc3N)ncnc2cc1OC`, for which the Stability was over 48 h in the series with Plasma [1]; over 24 h in [2]; over 24 h in series [3]; over 48 h in the series on Plasma [5]; over 24 h with Plasma [11]; over 24 h in [12]. In addition, the CLint scaled in series [4] was under 5.2 mL/min/kg; in series [6], under 11.7 mL/min/kg; in [7] it was under 8.3 mL/min/kg; in series [8] it was 27.1 mL/min/kg. Also, the half-life in series [9] was over 240 min; in series [25], 1140 min; in series [13], 120 min; in series [14] it was over 240 min; in series [15], over 240 min. For the same compound, the Papp at 0.5 h, 10 µM in series [10] came out at 196 ×10⁻⁶ cm/s. Also, the highest concentration (Cmax) in [19] worked out at 9.5 µM.

Turning to `COc1cc2ncnc(-n3nc(-c4ccccn4)nc3N)c2cc1O`, the Drug metabolism entry in the series listed under Mus musculus [16] is on record as “metabolite_detected”.
